Screening data (PubChem)
An excerpt weighted towards active compounds, which were near 2.6% of everything screened.
PAD4 FP inh: human PAD4 inhibitors, primary screen, biochemical, fluorescence polarization, 1536-well format. Protein-arginine deiminase type-4 (Homo sapiens), Q9UM07. recombinant PAD4, RCA probe fluorescence polarization. inhibition, % at 6.36 µM. 330,000 compounds, 0.41% hits;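 active = percent inhibition above a cutoff equal to the mean of all tested compounds plus 3 SD, cut at about 15% in these data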;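 note: 0% = PAD4 with RCA probe and DMSO and 100% = probe without PAD4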
PRMT1 inh: PRMT1 methyltransferase inhibitors, primary screen, biochemical, fluorescence polarization; Protein arginine N-methyltransferase 1 (Homo sapiens), Q99873; recombinant PRMT1, activity-based probe fluorescence polarization; inhibition, % at 2.79 µM; 370,000 compounds, 1.3% hits; AID 652257, 2013;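 active = inhibition above about 21% made by adding two undisclosed values, limit read from the data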
GSTO1 inh: inhibitors of recombinant GSTO1, primary screen, counter-screen for RBBP9 inhibitor project, biochemical, fluorescence polarization | Glutathione S-transferase omega-1 (Homo sapiens), P78417 | activity-based probe fluorescence polarization | inhibition, % at 5.96 µM | 300,000 compounds, 1.1% hits | AID 1974, 2009;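 active = inhibition above the campaign mean inhibition plus 3 SD, cut at about 35% in these data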;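 note: 0% = GSTO1-1 with DMSO and 100% = wells lacking GSTO1-1 enzyme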
TDP2 absorb: human TDP2 enzyme inhibitors, primary screen, biochemical, epi absorbance, recombinant enzyme | 370,000 compounds, 0.34% hits | Tyrosyl-DNA phosphodiesterase 2 (Homo sapiens), O95551 | AID 720702, 2013 | T5PNP hydrolysis, p-nitrophenol absorbance 415 nm | inhibition, % at 12.8 µM;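 active = inhibition above the mean of all tested compounds plus 3 SD, set per campaign, cut at about 25% in these data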;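 note: 0% = DMSO with enzyme and 100% = buffer with substrate but no TDP2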
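Material: recombinant human TDP2; quantity: TDP2 enzyme at 120 nM final; medium: Tris-HCl pH 7.5 with MgCl2; compound: single concentration, 12.8 µM nominal, with 1% DMSO; incubation: 2 h enzyme incubation at 37 °C; signal: epi absorbance; measure: percent inhibition; benchmarks: high control without enzyme, low control DMSO plus TDP2; repeats: singlicate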
Apaf1 inhib: inhibitors of human Apaf-1 apoptosome, primary screen, biochemical, DEVD-Rh110 fluorescence, uHTS | reconstituted apoptosome caspase-3 activity | Apoptotic protease-activating factor 1 (Homo sapiens), O14727 | inhibition, % at 20 µM | 330,000 compounds, 0.71% hits; active = inhibition of at least 40% at 20 µM;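 note: plate controls were DMSO wells for no effect and DEVD-CHO caspase inhibitor wells for full effect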
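Material: reconstituted apoptosome with Apaf-1, cytochrome c, caspase-9, procaspase-3, dATP. Technique: Rh110 fluorescence intensity. Buffer or medium: pH 7.5 Hepes buffer with CHAPS, BSA, DTT. Times: 30 min plus 50 min, RT.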
PRMT1 confirm: PRMT1 methyltransferase inhibitors, confirmation, biochemical, fluorescence polarization, triplicate; shares compounds with PRMT1 inh; recombinant His-PRMT1, activity-based probe fluorescence polarization; inhibition, % at 2.79 µM; 3,300 compounds, 42% hits;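 active = mean inhibition across replicates above the hit cutoff derived for the earlier primary screen, cut at about 22% in these data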
* marks the source's active call; other numbers are inactive results; / = not tested or not shown.

SMILES	PAD4 FP inh	PRMT1 inh	GSTO1 inh	TDP2 absorb	Apaf1 inhib	PRMT1 confirm
O=C(CC(SCCO)c1ccc2c(c1)OCO2)c1ccco1 (centres undefined)	3	39*	2	1	-3	44*
COc1ccc(NC(=O)CSc2nnc(-c3ccco3)c(-c3ccco3)n2)cc1OC	-7	8	14	3	18	/
Cc1cc(C(=O)Nc2ccc(F)cc2)n(-c2ccccc2)n1	/	0	/	-1	/	/
COc1ccc(C)cc1NC(=O)C(OC(=O)CNC(=O)c1cc(C)cc(C)c1)c1ccccc1 (centres undefined)	1	-3	-1	-11	13	/
CC(=O)N(c1ccc2oc(=O)sc2c1)S(=O)(=O)c1ccc(C(=O)O)cc1	12	91*	24	4	2	80*
CN1CCN(C(=S)c2ccc([N+](=O)[O-])cc2)CC1	-5	36*	-6	2	10	45*
O=C(O)CN1C(=O)S/C(=C\c2ccc3c(c2)OCO3)C1=O	6	33*	7	-1	-18	4
COc1ccc(Cl)cc1NC(=O)NCc1ccc2c(c1)OCO2	3	-2	-5	16	7	/
Cc1ccc(/C=c2\sc3n(c2=O)CN(c2ccc(Br)cc2)CN=3)o1	1	36*	6	12	10	5
CCCCN1C(=O)N2CCc3ccccc3C2CS1(=O)=O (centres undefined)	/	0	/	1	/	/
Cc1ccc(CNC(=O)CC(C)S(=O)(=O)c2ccc3c(c2)NC(=O)CS3)o1 (centres undefined)	0	44*	1	1	-1	15
Cc1ccccc1Cc1c(C)nc2c(C(=O)N3CCN(Cc4ccc5c(c4)OCO5)CC3)cnn2c1C	0	0	-1	2	17	/
O=C1NC(=S)SC1=Cc1ccccc1Cl	/	20	/	-8	/	/
O=C(CSc1nnc(COc2ccc(Cl)cc2)n1Cc1ccco1)Nc1cccc2ccccc12	/	1	/	-16	/	/
NC(=O)c1ccc(SCC(=O)OCC(=O)NCc2ccco2)c([N+](=O)[O-])c1	0	26*	-2	11	-8	2
CCN(CC)C(=O)[C@H]1C[C@H](CC(=O)NC/C=C(\C)CCC=C(C)C)C(=O)N2CCc3c([nH]c4ccc(Cl)cc34)[C@]12C	-1	2	/	-7	36	/
CC(C)CC(=O)Nc1nnc(S(=O)(=O)N2CCCCCC2)s1	-4	-8	-16	-8	-16	/
CCOc1ccc(NC(=O)CSC2=NCCN2)cc1	5	8	2	0	-12	/
CC(=O)c1cnc2c(-c3ccccc3)c(-c3ccccc3)nn2c1C	-2	-5	3	10	-1	/
O=C(Nc1nnc(-c2ccco2)s1)C1CCCCC1	-1	-2	-9	9	0	/
O=C(O)CNc1nc(-c2ccccc2)c2cc([N+](=O)[O-])ccc2n1	-3	26*	1	-7	19	30*
CC(=O)Nc1ccc(SCC(=O)N(C)CC(=O)Nc2ccccc2Cl)cc1	12	58*	/	6	-4	61*
CCCCN1C(=O)CC(SC2CC(=O)N(CCCC)C2=O)C1=O (centres undefined)	/	57*	/	-17	/	17
CN(C)c1ccc(NC(=S)NC(=O)/C=C/c2ccco2)cc1	-10	27*	8	0	0	0
CCCCOc1ccc(N2C(=O)CC(NCc3ccncc3)C2=O)cc1 (centres undefined)	-2	15	3	-12	1	/
Cc1cc(/C=C(\C#N)c2nc3ccccc3[nH]2)c(C)n1C	0	28*	9	-5	-3	19
O=C(N/N=C\c1ccc([N+](=O)[O-])o1)c1cncc(Br)c1	-10	34*	27	4	8	6
